Measurements taken from PMC3288537 (ACS Chemical Biology, 2011).

What was measured:
CD45 = biological target: T1, CD45 (Homo sapiens, UniProt P08575); assay: Dose-response OMFP phosphatase assay, CD45; type: biochemical; details: read-out: IC50 CD45; OMFP substrate
T1 sequence (P08575 26-1306): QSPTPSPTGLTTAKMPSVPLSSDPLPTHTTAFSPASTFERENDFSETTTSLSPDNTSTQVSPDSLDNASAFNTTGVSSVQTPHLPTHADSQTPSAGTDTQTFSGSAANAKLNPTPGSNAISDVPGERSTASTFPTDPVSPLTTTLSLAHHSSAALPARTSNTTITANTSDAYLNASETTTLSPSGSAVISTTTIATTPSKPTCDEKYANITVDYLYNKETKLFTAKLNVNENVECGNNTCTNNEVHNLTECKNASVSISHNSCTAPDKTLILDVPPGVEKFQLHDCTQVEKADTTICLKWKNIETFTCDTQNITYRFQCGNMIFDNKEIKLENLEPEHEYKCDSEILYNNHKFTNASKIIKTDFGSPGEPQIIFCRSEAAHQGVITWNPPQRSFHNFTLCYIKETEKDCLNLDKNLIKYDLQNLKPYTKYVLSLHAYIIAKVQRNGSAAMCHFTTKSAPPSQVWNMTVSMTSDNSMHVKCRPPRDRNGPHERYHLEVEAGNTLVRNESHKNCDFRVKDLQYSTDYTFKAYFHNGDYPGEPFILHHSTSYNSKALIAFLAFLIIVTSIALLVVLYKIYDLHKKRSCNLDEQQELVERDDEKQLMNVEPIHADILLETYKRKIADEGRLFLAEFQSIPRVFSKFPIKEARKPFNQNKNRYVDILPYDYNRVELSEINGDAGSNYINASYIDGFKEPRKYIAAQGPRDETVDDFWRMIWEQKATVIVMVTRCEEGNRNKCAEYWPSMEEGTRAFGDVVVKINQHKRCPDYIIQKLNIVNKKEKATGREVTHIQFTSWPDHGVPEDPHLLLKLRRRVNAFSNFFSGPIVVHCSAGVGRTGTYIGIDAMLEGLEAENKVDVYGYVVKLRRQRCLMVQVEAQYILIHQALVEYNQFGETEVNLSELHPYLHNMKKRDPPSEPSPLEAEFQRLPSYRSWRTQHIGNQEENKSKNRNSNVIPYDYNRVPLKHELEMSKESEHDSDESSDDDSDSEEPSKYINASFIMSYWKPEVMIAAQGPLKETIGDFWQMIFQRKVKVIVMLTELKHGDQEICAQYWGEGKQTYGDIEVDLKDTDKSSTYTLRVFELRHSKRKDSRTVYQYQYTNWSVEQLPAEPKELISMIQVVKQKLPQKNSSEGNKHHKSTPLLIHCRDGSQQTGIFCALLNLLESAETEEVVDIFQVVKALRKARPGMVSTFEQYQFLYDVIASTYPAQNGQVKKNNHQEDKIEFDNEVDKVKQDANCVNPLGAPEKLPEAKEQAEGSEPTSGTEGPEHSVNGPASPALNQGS
In short: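 Ten-point 2-fold dilution series of test compound prepared in DMSO. Fluorescence (ex 485/em 528 nm) read in kinetic mode over 10 min; progress-curve slopes taken as activity. IC50 by nonlinear regression (sigmoidal, variable slope).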

[1] = test system: ERK1/2 and p38 phosphorylation in Jurkat TAg T cells; assay: Immunoblot of pERK1/2, pp38 and pMEK in TCR-stimulated Jurkat TAg T cells; type: cell-based, human
In short: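 Jurkat TAg T cells preincubated with test compound or DMSO (0.2% in time course) for 45 min at 37°C, then stimulated with OKT3 at 500 ng mL-1 for 5 min. Cells lysed at once, or washed and held in fresh RPMI 1640 for set times. Immunoblotted for phospho-ERK1/2, p38 and MEK; bands normalised to total protein (time course also to GAPDH). Mean ± SEM; Student's t-test; 3–4 independent experiments.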

[2] = test system: ERK1/2 and p38 phosphorylation in splenocytes; assay: Immunoblot of phosphorylation levels in spleen of mice injected i.p.; type: in vivo, C57B6 mice; details: mouse spleen, doses and time points used
In short: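 C57B6 mice given test compound i.p. at 3 or 5 mg kg-1, or vehicle; spleens taken 3 h or 6 h later (3 mice per dose and time). Spleen sonicated in Tris pH 7.4 buffer with phosphatase and protease inhibitors; 800 × g supernatant used. Blotted for pS473-AKT, pS23-HePTP, pERK1/2 and pp38, normalised to total protein then GAPDH. ANOVA/Tukey or t-test.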

Tissue concentration = type: in vivo, C57B6 mice; details: mice
LYP = biological target: T2, LYP (Homo sapiens, UniProt Q9Y2R2); assay: Dose-response OMFP phosphatase assay, LYP; type: biochemical; details: read-out: IC50 LYP; OMFP substrate
T2 sequence (Q9Y2R2 1-807): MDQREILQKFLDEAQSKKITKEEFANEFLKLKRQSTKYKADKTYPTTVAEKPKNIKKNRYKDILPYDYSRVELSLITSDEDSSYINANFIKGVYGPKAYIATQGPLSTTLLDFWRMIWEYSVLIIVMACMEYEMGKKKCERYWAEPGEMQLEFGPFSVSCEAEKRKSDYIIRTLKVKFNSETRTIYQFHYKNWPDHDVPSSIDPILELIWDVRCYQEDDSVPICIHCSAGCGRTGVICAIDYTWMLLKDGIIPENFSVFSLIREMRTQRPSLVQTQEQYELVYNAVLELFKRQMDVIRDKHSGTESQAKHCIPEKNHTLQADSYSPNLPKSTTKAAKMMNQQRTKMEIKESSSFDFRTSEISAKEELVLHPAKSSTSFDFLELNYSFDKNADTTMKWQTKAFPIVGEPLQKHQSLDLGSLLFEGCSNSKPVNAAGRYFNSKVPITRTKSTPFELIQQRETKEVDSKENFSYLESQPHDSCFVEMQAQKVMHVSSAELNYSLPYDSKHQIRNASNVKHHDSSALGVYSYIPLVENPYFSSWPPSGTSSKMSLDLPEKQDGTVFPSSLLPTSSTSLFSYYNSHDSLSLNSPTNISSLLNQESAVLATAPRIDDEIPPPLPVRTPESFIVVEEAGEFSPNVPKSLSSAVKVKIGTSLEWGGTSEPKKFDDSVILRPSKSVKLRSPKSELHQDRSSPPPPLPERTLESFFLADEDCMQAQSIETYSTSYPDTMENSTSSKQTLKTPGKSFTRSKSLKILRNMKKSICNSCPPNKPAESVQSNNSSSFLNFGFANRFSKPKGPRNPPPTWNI

[3] = 4 μM preincubation, before TCR stimulation, stimulated DMSO = 100%
[4] = 4 μM, OKT3 stimulation, DMSO = 100%
[5] = 4 μM, up to 2 h after TCR stimulation
[6] = 40 μM, 45 min preincubation, OKT3 5 min, vs DMSO

O=C(O)c1ccccc1-c1ccc(/C=c2\sc3nc4cc(Br)cnc4n3c2=O)o1 [Compound 1]
IC50 (CD45): 3.1 µM
basal pERK1/2 phosphorylation level [1, 3]: 22.0 ± 2.5%
basal pp38 phosphorylation level [1, 3]: 55.0 ± 5.8%
pERK1/2 level after TCR stimulation [1, 4]: 134.3 ± 4.9%
pp38 level after TCR stimulation [1, 4]: 125.5 ± 4.0%
time course of pERK1/2 levels after stimulation [1, 5]: remained constant up to 1 h after stimulation
time course of pp38 levels after stimulation [1, 5]: remained unchanged
pERK1/2 levels [1, 6]: augmented
pMEK levels (activation of MEK) [1, 6]: unchanged
pp38 levels [1, 6]: augmented
pMEK levels in dose-response ([1]; concentrations as high as 40 μM): not affected
AKT phosphorylation levels [2]: no change
phospho-HePTP (pS23) levels [2]: No changes
blood-brain-barrier crossing (Tissue concentration; i.p.): does not appear to cross the BBB
concentration in the spleen tissue (Tissue concentration; i.p.): < 0.5 µM
compound in cerebellum (Tissue concentration; i.p. 3 or 5 mg/kg, 3 h): could not be detected
compound in brain tissue (Tissue concentration; i.p. 3 or 5 mg/kg, 3 h, detection limit ~1 nM): could not be detected
concentration in splenocytes (Tissue concentration; i.p., 6 h after injection): 0.265 ± 0.119 µM
IC50 (LYP): 1.9 µM
